Jurkat viability: cytotoxicity toward Jurkat T cells, primary screen, cytotoxicity control, cell-based, Jurkat E6.1, 60K MLSMR library; inhibition, % at 4 µM; Jurkat E6.1 viability, ATP luminescence, 48 h; actives 1.2% (n = 56,000);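 active = inhibition above the mean inhibition of all tested compounds plus 3 SD, cut at about 28% in these data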
HUVEC prolif 384: inhibitors of HUVEC proliferation, primary screen, cell-based, 384-well. AID 648, 2007. actives 1.1% (n = 86,000). CellTiter-Glo luminescence, 72 h; stronger effect = lower value. viability, % at 10 µM (by protocol);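 active = viability at or below 30%; inactive = viability above 30%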
H69AR inhibit: proliferation blockers of H69AR lung cancer cells, primary screen, cell-based, human, 86K library; H69AR lung tumor viability, ATP luminescence, 72 h; stronger effect = lower value; viability, % at 10 µM; actives 6% (n = 85,000); AID 598, 2007;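 active = viability at or below 40%; inactive = viability above 40%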;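 also: multidrug resistant small cell line overexpressing MRP-1 efflux transporter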
Fibroblast inh: antiproliferative effect on LL 47 fibroblasts – human, LL 47 cells, CellTiter-Glo luminescence, primary screen. LL 47 human lung fibroblast viability, ATP luminescence; stronger effect = lower value. viability, % at 10 µM. actives 1.1% (n = 85,000);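 active = viability at or below 50% in the single dose screen; inactive = viability above 50%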;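 also: compound exposure lasted 72 h before the ATP readout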
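Times – overnight cell rest, 72 h compound treatment at 37 °C · Test system – human lung fibroblast line LL 47, low passage · Amount – 1,150 cells in each well · Controls – cell-only wells, no compound · Doses – 0.1% DMSO in all compound wells · Measured by – CellTiter-Glo luminescence · Buffer or medium – IMEM plus 15% FBS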
Numbers stand for hits; . = inactive; / = no result shown; ! = not confirmed by another sample. The list is not random: actives were taken first. Their share in the collection is about 6.4%.

SMILES | Jurkat viability | HUVEC prolif 384 | H69AR inhibit | Fibroblast inh
CNCCCC12CCC(c3ccccc31)c1ccccc12 | / | . | 8.6! | .
COCCNC(=O)CNS(=O)(=O)c1ccc2nc(C)sc2c1 | . | . | . | .
COc1ccc(-c2cc(C(=O)NCCN3CCOCC3)c3ccccc3n2)c(OC)c1 | / | . | . | .
O=C1CC(c2ccco2)Cc2nc(Nc3nc(-c4ccccc4)c4ccccc4n3)ncc21 (configuration not stated) | . | . | / | 25
CCOC(=O)C1=C(CN2CCCCC2)NC(=O)NC1c1cc(C)ccc1C (configuration not stated) | / | . | . | .
O=C(C1CCN(S(=O)(=O)c2cccc3cccnc23)CC1)N1CCN(C2CCCC2)CC1 | . | . | . | .
CCOC(=O)c1nnn(-c2nonc2-n2cccc2)c1CCl | / | 3.3 | 1.5 | 35
O=C(CS(=O)(=O)Cc1ccccc1)Nc1nc2c(s1)CCCC2 | . | . | . | .
CCOC(=O)c1c(C)c(C(=O)Nc2cc(F)ccc2F)c(C)n1C | 40.0 | . | 19.5 | .
O=S(=O)(Nc1ncnc2c1oc1ccccc12)c1ccc(Cl)s1 | . | . | . | .
Clc1ccc2nc(C3CCN(Cc4nnnn4C4CCCCC4)CC3)[nH]c2c1 | / | . | 15 | .
N=C1C(c2nc3ccccc3[nH]2)=C(O)CN1c1ccccc1 | . | . | 32 | .
C=CCc1ccc(OCCCCN2CC(C)OC(C)C2)c(OC)c1 (configuration not stated) | / | . | . | .
CCN(CC(=O)N1CCN(C)CC1)S(=O)(=O)c1ccc(Cl)cc1 | . | . | . | .
CCOC(=O)c1sc(NC(=O)C2CCCO2)c(C(=O)OCC)c1C (configuration not stated) | . | . | . | .
CCOc1cc(/C=N/O)cc(Br)c1OCC | / | . | . | .
N#Cc1nc(COc2ccccc2)oc1NCCCn1ccnc1 | . | . | . | .
Cc1nc(SCC(=O)Nc2ccc(F)cc2)c2oc3ccccc3c2n1 | . | . | . | .
Cc1ccc(C(C)C)c(OCC(=O)Nc2ccccc2N2CCN(C)CC2)c1 | . | . | 35 | .
Cc1ccc(S(=O)(=O)N2CCN(S(=O)(=O)N(C)C)CC2)c(C)c1 | / | . | . | .
Cc1c(C(=O)N(C)Cc2ccccc2)oc2ccc(S(=O)(=O)N3CCCC3)cc12 | / | . | 39.2 | .
CCCNc1nc(Nc2ccc(C)cc2)nc(N2CCCC2)n1 | / | . | 35 | .
Cn1c(C(=O)NC2CCCCCC2)cc2c(=O)n(C)c3ccccc3c21 | . | . | 12 | .
O=C(Nc1cccc(Cl)c1)C1CCCN(S(=O)(=O)c2ccc(F)cc2)C1 (configuration not stated) | / | . | 29 | .
COc1ccc2nc3c(cc2c1)c(NC(=O)c1cccs1)nn3CC(C)C | . | . | 35 | .
SMILES | Jurkat viability | HUVEC prolif 384 | H69AR inhibit | Fibroblast inh
COc1cc(NCCCCCCCN)c2ncccc2c1 | / | 3.1 | . | 22.7
CC1CN(C(=O)C(c2ccccc2)c2ccccc2)CC(C)O1 (configuration not stated) | / | . | . | .
Cc1ccc(N(CC(=O)O)S(C)(=O)=O)cc1Cl | . | . | . | .
CCCc1nc2ccccc2c(=O)n1NC(=O)c1c(O)c2cccc3c2n(c1=O)CCC3 | . | . | 18.4 | .
C#CCOC(=O)c1ccccc1C(=O)OCC#C | . | . | . | .
Cc1cc(NC(=O)CCSc2nc(-c3ccco3)cc(C(F)(F)F)n2)no1 | / | . | . | .
O=C(Nc1ccc(-n2nncc2-c2ccco2)cc1)c1cc2ccccc2oc1=O | / | . | / | .
N#Cc1c(C(F)(F)F)cc(-c2ccccc2)nc1SCc1nc(N)nc(N2CCOCC2)n1 | . | . | 20.7 | .
CCOc1ccc(C2c3c(oc4ccccc4c3=O)C(=O)N2c2ccccn2)cc1OC (configuration not stated) | . | . | . | .
O=C(Nc1nnc(-c2ccccc2)o1)c1ccc(Cl)cc1 | . | . | . | .
Cc1ccc(OCc2nc(-c3ccccn3)n[nH]2)cc1 | / | . | 33 | .
N#CC1=C(c2ccccc2)/C(=C/c2ccccc2)OC1=O | / | 27.6 | 4.0 | 5.4
CCN(CC)S(=O)(=O)c1ccc2[nH]cc(C(=O)NCCC3=CCCCC3)c(=O)c2c1 | / | . | 8.5 | .
CCN(CC)CCCNC(=O)c1cc2c(-c3ccc(Cl)cc3)nn(C)c2s1 | . | 2.4 | 1.8 | 19
N#Cc1nc(-c2ccc(OCc3ccccc3Cl)cc2)oc1NCCCn1ccnc1 | . | 2.6 | . | .
COC(=O)c1nnn(-c2nonc2N)c1CN1CCc2ccccc21 | . | . | 27.6 | .
CC1CC(C)CN(S(=O)(=O)c2ccc(C(=O)NCCCn3ccnc3)cc2)C1 (configuration not stated) | 101 | . | 2.7 | 15
CC(C)c1ccc(-c2nc(N3CCCC3)nc3n[nH]c(N)c23)cc1 | / | . | 11 | .
CC1CCC(NC(=O)c2cc3c(=O)n(C)c4ccccc4c3n2C)CC1 (configuration not stated) | . | . | 29 | .
COc1cccc2sc(Nc3nnc(-c4ccccc4Cl)o3)nc12 | 67.3 | 2.4 | 26.6 | 41.4
Nc1ccc(C(=O)c2ccc3c(c2)OCCO3)cc1N | . | . | 35.6 | .
Cc1ccc(S(=O)(=O)NCC(=O)NCc2ccncc2)cc1 | / | . | . | .
O=C(CSc1nc2c(c(=O)n1-c1ccc(Br)cc1)SCC2)Nc1nccs1 | . | . | 36.4 | .
Cc1ccccc1NC(=O)Cc1nc(CSc2nnc(-c3ccc4c(c3)OCO4)o2)cs1 | / | . | . | .
CC(=O)Oc1cccc(N2C(=O)c3ccc(C(=O)O)cc3C2=O)c1 | . | . | 2.0 | .
SMILES | Jurkat viability | HUVEC prolif 384 | H69AR inhibit | Fibroblast inh
O=C(CSc1nc(-c2ccco2)cc(C(F)(F)F)n1)Nc1ccccc1C(F)(F)F | / | . | 26.2 | .
COc1cc(C2=NOC(C(=O)NCc3cccs3)C2)cc(OC)c1OC (configuration not stated) | / | . | 24 | .
COc1ccc(C2=NOC(C(=O)NCc3cccs3)C2)cc1OC (configuration not stated) | / | . | 24 | .
O=C(Nc1cccc(O)c1)c1cc(S(=O)(=O)N2CCCC2)ccc1Cl | / | . | . | .
COc1cc(C(=S)N2CCCC2)cc(OC)c1O | / | . | . | .
C=CCn1c(=O)/c(=C2/SC(C)=C(C)N2CC)s/c1=C1/C(=O)N(C)C(=S)N1c1ccccc1 | / | . | . | .
O=C(N1CCN=C1SCc1cccnc1)C12CC3CC(CC(C3)C1)C2 | . | . | . | .
C(=C\c1ccccc1)/CSc1nnc(-c2ccccn2)n1Cc1ccco1 | 86.1 | . | 18.9 | 42.6
O=S(=O)(c1ccc(Nc2ccc(-c3ccc4c(c3)OCCO4)nn2)cc1)N1CCCC1 | / | 16.2 | 20.6 | .
O=C(CSc1nnc(-c2cccnc2)n1-c1ccccc1)Nc1ccc2c(c1)OCO2 | . | . | 35 | .

Assay outcomes (PubChem)
